Source: ChEMBL document CHEMBL3585302, “Synthesis and antibacterial activities of cadiolides A, B and C and analogues” (Bioorg Med Chem, 2015)
Active and inactive are the calls of the source.

What was measured:
Type in all cases: functional, organism-based
[1] = tested on: Pectobacterium carotovorum; assay: Antibacterial activity against Erwinia carotovora CECT 225 assessed as inhibition of microbial growth at 125 ug/ml incubated for 18 hrs by 2-fold microtiter broth dilution method
How it was run: (§1)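 Compounds in DMSO, ten 2-fold serial dilutions (125 down to 0.24 µg/mL tested). Bacteria at OD620 = 0.001 in Nutrient Broth mixed 1:1 with dilutions. Incubated overnight (18 h) at 28°C or 37°C according to strain. Growth read turbidimetrically at OD620. MIC is the lowest concentration giving complete growth inhibition. Triplicate runs. Tetracycline as reference.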

Escherichia coli [2] = assay: Antibacterial activity against Escherichia coli CECT 100 assessed as inhibition of microbial growth at 125 ug/ml incubated for 18 hrs by 2-fold microtiter broth dilution method; how it was run: as §1
Bacillus cereus = assay: Antibacterial activity against Bacillus cereus CECT 148 assessed as inhibition of microbial growth at 125 ug/ml incubated for 18 hrs by 2-fold microtiter broth dilution method; how it was run: as §1
Staphylococcus aureus = assay: Antibacterial activity against Staphylococcus aureus CECT 86 assessed as inhibition of microbial growth at 125 ug/ml incubated for 18 hrs by 2-fold microtiter broth dilution method; how it was run: as §1
Bacillus subtilis = assay: Antibacterial activity against Bacillus subtilis CECT 35 assessed as inhibition of microbial growth at 125 ug/ml incubated for 18 hrs by 2-fold microtiter broth dilution method; how it was run: as §1
Escherichia coli [3] = assay: Antibacterial activity against Escherichia coli CECT 405 assessed as inhibition of microbial growth at 125 ug/ml incubated for 18 hrs by 2-fold microtiter broth dilution method; how it was run: as §1
Enterococcus faecalis = assay: Antibacterial activity against Enterococcus faecalis CECT 481 assessed as inhibition of microbial growth at 125 ug/ml incubated for 18 hrs by 2-fold microtiter broth dilution method; how it was run: as §1
Salmonella typhi = assay: Antibacterial activity against Salmonella typhi CECT 409 assessed as inhibition of microbial growth at 125 ug/ml incubated for 18 hrs by 2-fold microtiter broth dilution method; settings: Salmonella enterica subsp. enterica serovar Typhi
How it was run: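 Compounds in DMSO, ten 2-fold serial dilutions (125 down to 0.24 µg/mL), mixed 1:1 with bacteria in Nutrient Broth at OD620 = 0.001. Incubated overnight (18 h) at 28 or 37 °C depending on strain. Growth read turbidimetrically at OD620; MIC is the lowest concentration completely inhibiting growth, per CLSI. Triplicate runs; tetracycline reference.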

Measured: growth inhibition (GI)

COc1c(Br)cc(C2=C(C(=O)c3ccc(O)cc3)C(=O)O/C2=C\c2cc(Br)c(O)c(Br)c2)cc1Br
inactive: all assays above

COc1c(Br)cc(C2=C(C(=O)c3cc(Br)c(O)c(Br)c3)C(=O)O/C2=C\c2cc(Br)c(O)c(Br)c2)cc1Br
inactive: all assays above

COc1ccc(C2=C(C(=O)c3cc(Br)c(O)c(Br)c3)C(=O)O/C2=C\c2cc(Br)c(O)c(Br)c2)cc1
inactive: all assays above

COc1c(Br)cc(C2=C(C(=O)c3ccc(O)c(Br)c3)C(=O)O/C2=C\c2ccc(O)c(Br)c2)cc1Br
inactive: all assays above

COc1ccc(C2=C(C(=O)c3ccc(O)cc3)C(=O)O/C2=C\c2ccc(O)cc2)cc1
inactive: all assays above

COc1ccc(C2=C(C(=O)c3ccco3)C(=O)O/C2=C\c2ccc(O)c(Br)c2)cc1Br
inactive: all assays above

COc1ccc(C2=C(C(=O)c3ccc(O)c(Br)c3)C(=O)O/C2=C\c2ccc(O)c(Br)c2)cc1Br
inactive: all assays above

COc1c(Br)cc(C2=C(C(=O)c3cc(Br)c(O)c(Br)c3)C(=O)O/C2=C\c2ccc(O)cc2)cc1Br
inactive: all assays above

COc1ccc(C2=C(C(=O)c3ccc(O)c(Br)c3)C(=O)O/C2=C\c2cc(Br)c(O)c(Br)c2)cc1Br
inactive: all assays above

COc1ccc(C2=C(C(=O)c3ccc(O)cc3)C(=O)O/C2=C\c2ccc(O)c(Br)c2)cc1
inactive: all assays above

COc1ccc(C2=C(C(=O)c3ccco3)C(=O)O/C2=C\c2ccc(O)cc2)cc1
inactive: all assays above
